Data taken from publication PMC9273405 (Burns & Trauma, 2022).

What was measured:
[1] = test system: full-thickness injury skin wounds in mice; experiment: Full-thickness injury skin wound healing in mice; format: in vivo, mouse
How it was run: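 Mice were anaesthetised with 1% pentobarbital sodium (0.1 ml/20 g) and given two round 8 × 8 mm dorsal skin wounds. Wounds were treated topically twice daily with 20 μl of vehicle, peptide (0.5, 5 or 50 nM) or EGF (50 nM). Residual wound area was measured from images as a percentage of initial area. New epidermis and granulation tissue thickness were measured from H&E sections on days 4 and 8. Six mice per group.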

[2] = test system: scald wounds in mice skin; experiment: Scald wound repair in mouse skin; format: in vivo; details: 50 nM; for re-epithelialization rate: scald wound

B1: epidermal growth factor (protein, UniProt P01133 23-1207, looked up)
Pro-epidermal growth factor: PQHWSCPEGTLAGNGNSTCVGPAPFLIFSHGNSIFRIDTEGTNYEQLVVDAGVSVIMDFHYNEKRIYWVDLERQLLQRVFLNGSRQERVCNIEKNVSGMAINWINEEVIWSNQQEGIITVTDMKGNNSHILLSALKYPANVAVDPVERFIFWSSEVAGSLYRADLDGVGVKALLETSEKITAVSLDVLDKRLFWIQYNREGSNSLICSCDYDGGSVHISKHPTQHNLFAMSLFGDRIFYSTWKMKTIWIANKHTGKDMVRINLHSSFVPLGELKVVHPLAQPKAEDDTWEPEQKLCKLRKGNCSSTVCGQDLQSHLCMCAEGYALSRDRKYCEDVNECAFWNHGCTLGCKNTPGSYYCTCPVGFVLLPDGKRCHQLVSCPRNVSECSHDCVLTSEGPLCFCPEGSVLERDGKTCSGCSSPDNGGCSQLCVPLSPVSWECDCFPGYDLQLDEKSCAASGPQPFLLFANSQDIRHMHFDGTDYGTLLSQQMGMVYALDHDPVENKIYFAHTALKWIERANMDGSQRERLIEEGVDVPEGLAVDWIGRRFYWTDRGKSLIGRSDLNGKRSKIITKENISQPRGIAVHPMAKRLFWTDTGINPRIESSSLQGLGRLVIASSDLIWPSGITIDFLTDKLYWCDAKQSVIEMANLDGSKRRRLTQNDVGHPFAVAVFEDYVWFSDWAMPSVMRVNKRTGKDRVRLQGSMLKPSSLVVVHPLAKPGADPCLYQNGGCEHICKKRLGTAWCSCREGFMKASDGKTCLALDGHQLLAGGEVDLKNQVTPLDILSKTRVSEDNITESQHMLVAEIMVSDQDDCAPVGCSMYARCISEGEDATCQCLKGFAGDGKLCSDIDECEMGVPVCPPASSKCINTEGGYVCRCSEGYQGDGIHCLDIDECQLGEHSCGENASCTNTEGGYTCMCAGRLSEPGLICPDSTPPPHLREDDHHYSVRNSDSECPLSHDGYCLHDGVCMYIEALDKYACNCVVGYIGERCQYRDLKWWELRHAGHGQQQKVIVVAVCVVVLVMLLLLSLWGAHYYRTQKLLSKNPKNPYEESSRDVRSRRPADTEDGMSSCPQPWFVVIKEHQDLKNGGQPVAGEDGQAADGSMQPTSWRQEPQLCGMGTEQGCWIPVSSDKGSCPQVMERSFHMPSYGTQTLEGGVEKPHSLLSANPLWQQRALDPPHQMELTQ
modifications: Pro-epidermal growth factor
With B1 as the molecule, how does the “skin wound healing rate” value ([1]; 50 nM, 20 μl topical twice a day, day 8 post-operation, n = 6 (vehicle 71 ± 3%)) read?
The value was 87 ± 2%.

And the “thickness of new epidermis” value ([1]; day 4, H&E staining, n = 6 (vehicle 119 ± 7))?
The value was 58 ± 2 μm.

And the “thickness of granulation tissue” value ([1]; day 4, H&E staining, n = 6 (vehicle 505 ± 46))?
Its value is 317 ± 82 μm.

What about the “thickness of new epidermis” value ([1]; day 8, H&E staining, n = 6 (vehicle 86 ± 7)) of the same molecule?
The value was 38 ± 10 μm.

What about the “thickness of granulation tissue” value ([1]; day 8, H&E staining, n = 6 (vehicle 982 ± 8)) of the same molecule?
The value was 719 ± 54 μm.

What about the “regeneration rate of scald wounds” value ([2]; 20 μl topical, day 12 after operation, n = 6 (vehicle 40 ± 4%)) of the same molecule?
The value was 78 ± 5%.

And the re-epithelialization rate ([2]; day 8, H&E staining, n = 6 (vehicle 15 ± 3%))?
The re-epithelialization rate was 38 ± 3%.

What about the re-epithelialization rate ([2]; day 12, H&E staining, n = 6 (vehicle 42 ± 2%)) of the same molecule?
The re-epithelialization rate was “almost complete re-epithelialization”.
